How the values were obtained:
[1] = Cmax in cynomolgus monkey at 3 mg/kg administered via oral gavage measured up to 72 hrs post dose; assay type: ADME, organism-based, Macaca fascicularis; parameters: dose 3 mg/kg, route oral; settings: in vivo
[2] = Intrinsic clearance in cynomolgus monkey hepatocytes assessed per million cells at 1 uM up to 120 mins; assay type: ADME, cell-based, Macaca fascicularis, Hepatocyte; settings: read-out: CLH
[3] = test system: MDR1; assay: Apparent permeability across apical to basolateral side in MDCK cells expressing human MDR1 at 5 uM by LC-MS/MS analysis; assay type: ADME, cell-based, Canis lupus familiaris; settings: dog
Procedure, shortened: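 MDCK cells transfected with human MDR1 were grown as confluent monolayers. 5 µM compound was added apically or basolaterally, with or without the P-gp inhibitor GF120918. Appearance on the opposite side was measured by LC-MS/MS to give Papp; efflux ratio = B→A/A→B without inhibitor.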

[4] = AUC (0 to last) in cynomolgus monkey at 10 mg/kg administered via oral gavage measured up to 72 hrs post dose; assay type: ADME, organism-based, Macaca fascicularis; parameters: dose 10 mg/kg, route oral, time 0 - last; settings: in vivo
[5] = Intrinsic clearance in rat liver microsomes at 1 uM after 60 mins; assay type: ADME, microsome; settings: read-out: CLH
[6] = Cmax in C57Bl/6 mouse liver at 3 mg/kg, po measured after 0.5 hrs by LC-MS analysis; assay type: ADME, organism-based; parameters: dose 3 mg/kg, route oral
Procedure, shortened: (§1)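 Female fasted C57Bl/6 mice, nine per dose, got a single oral dose of 0.3, 1, 3 or 10 mg/kg. Blood was drawn at 0.5 h. Three mice per group were sacrificed at 1, 2 or 4 h for plasma and liver compound levels by LC-MS, and mean maximum levels are reported.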

[7] = AUC (0 to last) in cynomolgus monkey at 3 mg/kg administered via oral gavage measured up to 72 hrs post dose; assay type: ADME, organism-based, Macaca fascicularis; parameters: dose 3 mg/kg, time 0 - last, route oral; settings: in vivo
[8] = Cmax in C57Bl/6 mouse plasma at 3 mg/kg, po measured after 0.5 hrs by LC-MS analysis; assay type: ADME, organism-based; parameters: dose 3 mg/kg, route oral; procedure, shortened: as §1
[9] = Intrinsic clearance in mouse liver microsomes at 1 uM after 60 mins; assay type: ADME, microsome; settings: read-out: CLH
[10] = Intrinsic clearance in mouse hepatocytes assessed per million cells at 1 uM up to 120 mins; assay type: ADME, cell-based, Hepatocyte; settings: read-out: CLH
[11] = Activation of NFkappaB (unknown origin) expressed in HEK293 cells after 6 hrs luciferase reporter gene assay; assay type: cell-based; settings: human
Procedure, shortened: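 HEK293 cells were transfected with the NFκB-luciferase reporter alone, with no TLR vector, to detect direct NFκB activation.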

[12] = Tmax in C57Bl/6 mouse plasma at 0.3 to 10 mg/kg, po by LC-MS analysis; assay type: ADME, organism-based
Procedure, shortened: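 Healthy fasted female C57Bl/6 mice, groups of 9, single oral dose 0.3, 1, 3 or 10 mg/kg. Blood at 0.5 h; three mice per group killed at 1, 2 or 4 h for plasma and liver compound (LC-MS) and ISG expression by RT-qPCR as fold change versus vehicle.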

[13] = Plasma concentration in dog at 1 mg/kg, po measured after 4 hrs post dose; assay type: ADME, organism-based, Canis lupus familiaris
[14] = Cmax in Sprague-Dawley rat at […], iv or 10 mg/kg, po measured after 1 hr post dose; assay type: ADME, organism-based; settings: in vivo
[15] = Intrinsic clearance in rat hepatocytes assessed per million cells at 1 uM up to 120 mins; assay type: ADME, cell-based, Hepatocyte; settings: read-out: CLH
[16] = Cmax in cynomolgus monkey at 1 mg/kg administered via oral gavage measured up to 72 hrs post dose; assay type: ADME, organism-based, Macaca fascicularis; parameters: dose 1 mg/kg, route oral; settings: in vivo
[17] = Ratio of drug uptake in liver to plasma in C57Bl/6 mouse at 0.3 to 10 mg/kg, po by LC-MS analysis; assay type: ADME, organism-based
Procedure, shortened: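 Healthy fasted female C57Bl/6 mice, 9 per dose group, given a single oral dose of 0.3, 1, 3 or 10 mg/kg. Blood taken at 0.5 h. At 1, 2 or 4 h, three mice per group were sacrificed and plasma and liver compound levels were measured by LC-MS.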

[18] = Intrinsic clearance in dog liver microsomes at 1 uM after 60 mins; assay type: ADME, Canis lupus familiaris, microsome; settings: read-out: CLH
[19] = Intrinsic clearance in dog hepatocytes assessed per million cells at 1 uM up to 120 mins; assay type: ADME, cell-based, Canis lupus familiaris, Hepatocyte; settings: read-out: CLH
[20] = Cmax in dog at 1 mg/kg, po; assay type: ADME, organism-based, Canis lupus familiaris; parameters: dose 1 mg/kg, route oral; settings: in vivo
[21] = Tmax in cynomolgus monkey at 1 mg/kg administered via oral gavage measured up to 72 hrs post dose; assay type: ADME, organism-based, Macaca fascicularis; settings: in vivo
Procedure, shortened: (§2)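 Cynomolgus monkeys (five per dose) given single oral gavage doses of 1, 3 or 10 mg/kg; dose levels in different animals, staggered by 3 days. Blood sampled pre-dose and at 0.25, 0.5, 1, 2, 4, 8, 24, 48 and 72 h for plasma compound levels, cytokines (ELISA or Luminex) and gene expression (microarray); clinical signs, body weight and temperature monitored.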

[22] = Cmax in C57Bl/6 mouse plasma at 1 mg/kg, po measured after 0.5 hrs by LC-MS analysis; assay type: ADME, organism-based; parameters: dose 1 mg/kg, route oral; procedure, shortened: as §1
[23] = Intrinsic clearance in human hepatocytes assessed per million cells at 1 uM up to 120 mins; assay type: ADME, cell-based, Hepatocyte; settings: read-out: CLH
[24] = Oral bioavailability in cynomolgus monkey at 1 to 10 mg/kg administered via gavage measured up to 72 hrs post dose; assay type: ADME, organism-based, Macaca fascicularis; settings: in vivo
[25] = test system: Liver; assay: Drug level in Sprague-Dawley rat liver at […], iv or 10 mg/kg, po; assay type: ADME, organism-based; settings: in vivo, BLD = below limit of detection
[26] = Cmax in C57Bl/6 mouse plasma at 0.3 mg/kg, po measured after 0.5 hrs by LC-MS analysis; assay type: ADME, organism-based; parameters: dose 0.3 mg/kg, route oral; procedure, shortened: as §1
[27] = Tmax in cynomolgus monkey at 1 to 10 mg/kg administered via oral gavage measured up to 72 hrs post dose; assay type: ADME, organism-based, Macaca fascicularis; settings: in vivo; procedure, shortened: as §2
[28] = Tmax in dog at 1 mg/kg, po; assay type: ADME, organism-based, Canis lupus familiaris; settings: in vivo
[29] = Cmax in C57Bl/6 mouse liver at 1 mg/kg, po measured after 0.5 hrs by LC-MS analysis; assay type: ADME, organism-based; parameters: dose 1 mg/kg, route oral; procedure, shortened: as §1
[30] = Cmax in C57Bl/6 mouse liver at 10 mg/kg, po measured after 0.5 hrs by LC-MS analysis; assay type: ADME, organism-based; parameters: dose 10 mg/kg, route oral; procedure, shortened: as §1
[31] = Intrinsic clearance in human liver microsomes at 1 uM after 60 mins; assay type: ADME, microsome; settings: read-out: CLH
[32] = Cmax in C57Bl/6 mouse liver at 0.3 mg/kg, po measured after 0.5 hrs by LC-MS analysis; assay type: ADME, organism-based; parameters: dose 0.3 mg/kg, route oral; procedure, shortened: as §1
[33] = Cmax in C57Bl/6 mouse plasma at 10 mg/kg, po measured after 0.5 hrs by LC-MS analysis; assay type: ADME, organism-based; parameters: dose 10 mg/kg, route oral; procedure, shortened: as §1
[34] = test system: Rattus norvegicus; assay: Drug level in Sprague-Dawley rat systemic circulation at […], iv or 10 mg/kg, po; assay type: ADME, organism-based; settings: in vivo, BLD = below limit of detection
[35] = Tmax in cynomolgus monkey at 10 mg/kg administered via oral gavage measured up to 72 hrs post dose; assay type: ADME, organism-based, Macaca fascicularis; settings: in vivo; procedure, shortened: as §2
[36] = Cmax in cynomolgus monkey at 10 mg/kg administered via oral gavage measured up to 72 hrs post dose; assay type: ADME, organism-based, Macaca fascicularis; parameters: dose 10 mg/kg, route oral; settings: in vivo
[37] = Cmax in guinea pig up to […], iv; assay type: ADME, organism-based, Cavia porcellus; parameters: dose 4.9 mg/kg, route intravenous; settings: in vivo
[38] = Tmax in cynomolgus monkey at 3 mg/kg administered via oral gavage measured up to 72 hrs post dose; assay type: ADME, organism-based, Macaca fascicularis; settings: in vivo; procedure, shortened: as §2
[39] = Intrinsic clearance in cynomolgus monkey liver microsomes at 1 uM after 60 mins; assay type: ADME, Macaca fascicularis, microsome; settings: read-out: CLH

Cc1cc(COc2nc(N)nc3ccn(Cc4ccccn4)c23)no1
Cmax [1]: 11.2 ng/mL
hepatocyte CLint at 1 µM [2]: 80 µL/min/1e6 cells
Papp A→B at 5 µM [3]: 41 ×10⁻⁶ cm/s
AUC(0-t) at 72 h [4]: 57.5 ng·h/mL
microsomal CLint at 1 µM [5]: > 346 µL/min/mg
Cmax [6]: 23 ng/g
AUC(0-t) at 72 h [7]: 26.7 ng·h/mL
Cmax [8]: 2.8 ng/mL
microsomal CLint at 1 µM [9]: 55 µL/min/mg
hepatocyte CLint at 1 µM [10]: 19 µL/min/1e6 cells
MEC [11]: > 25 µM
Tmax [12]: 30 to 60 min
concentration at 4 h [13]: 10 ng/mL
Cmax [14]: 314 ng/mL
hepatocyte CLint at 1 µM [15]: > 277 µL/min/1e6 cells
Cmax [16]: 4.12 ng/mL
Kp [17]: 2
microsomal CLint at 1 µM [18]: 44 µL/min/mg
hepatocyte CLint at 1 µM [19]: 7 µL/min/1e6 cells
Cmax [20]: 125 ng/mL
Tmax [21]: 1 to 2 h
Cmax [22]: 7.1 ng/mL
hepatocyte CLint at 1 µM [23]: 6 µL/min/1e6 cells
bioavailability [24]: < 1%
Drug uptake [25]: Bld
Cmax [26]: 3.7 ng/mL
Tmax [27]: 0.25 to 2 h
Tmax [28]: 30 min
Cmax [29]: 6.3 ng/g
Cmax [30]: 152 ng/g
microsomal CLint at 1 µM [31]: 25 µL/min/mg
Cmax [32]: 6.8 ng/g
Cmax [33]: 72.9 ng/mL
Drug uptake [34]: Bld
Tmax [35]: 0.5 to 2 h
Cmax [36]: 23.4 ng/mL
Cmax [37]: 9700 ng/mL
Tmax [38]: 0.5 to 2 h
microsomal CLint at 1 µM [39]: 87 µL/min/mg

From ChEMBL document CHEMBL4028850, “Identification and Optimization of Pyrrolo[3,2-d]pyrimidine Toll-like Receptor 7 (TLR7) Selective Agonists for the Treatment of Hepatitis B” (J Med Chem, 2017)
